Source: ChEMBL document CHEMBL1938363, “Synthesis of dihydrofuran-fused perhydrophenanthrenes having a phenolic hydroxyl group as a novel anti-Alzheimer's disease agent” (Bioorg Med Chem Lett, 2012)
The source made the active and inactive calls. No cut-off for these calls is given here.

Tests used:
[1] = Inhibition of amyloid beta (25 to 35)-mediated damage in Sprague-Dawley rat neurons assessed as dendritic extension at 1 uM treated 4 days after amyloid beta-challenge measured after 4 days by immunostaining method
Method in brief: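 Rat cortical neurons were exposed to Aβ for 4 days before the test compounds were added. Dendrite length was quantified after a further 4 days. The vehicle control was 0.1% DMSO given to Aβ-exposed cells, and the normal control was cells without Aβ treatment.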

[2] = Inhibition of amyloid beta (1 to 42)-mediated damage in Sprague-Dawley rat neurons assessed as axonal extension at 1 uM treated 3 days after amyloid beta-challenge measured after 5 days by immunostaining method
[3] = Inhibition of amyloid beta (1 to 42)-mediated damage in Sprague-Dawley rat neurons assessed as dendritic extension at 1 uM administered 3 days after amyloid beta-challenge measured after 5 days by immunostaining method

## N#C[C@]12CCC3(OCCO3)C3=CO[C@H](Cc4cc(OCc5ccccc5)ccc41)[C@@H]32
[1]
  inhibition: inactive

## COc1cc2c(cc1O)C[C@H]1OC=C3[C@H]1[C@@]2(C#N)CCC31OCCO1
[2]
  inhibition: Active
[3]
  inhibition: Active

## N#C[C@]12CCC3(OCCO3)C3=CO[C@H](Cc4cc(OC(F)(F)F)ccc41)[C@@H]32
[1]
  inhibition: inactive

## CC(C)[Si](Oc1ccc2c(c1)C[C@H]1OC=C3[C@H]1[C@@]2(C#N)CCC31OCCO1)(C(C)C)C(C)C
[1]
  inhibition: inactive

## N#C[C@]12CCC3(OCCO3)C3=CO[C@H](Cc4cc(OCc5cc(F)cc(F)c5)ccc41)[C@@H]32
[1]
  inhibition: inactive

## N#C[C@]12CCC3(OCCO3)C3=CO[C@H](Cc4cc(OS(=O)(=O)C(F)(F)F)ccc41)[C@@H]32
[1]
  inhibition: inactive

## N#C[C@]12CCC3(OCCO3)C3=CO[C@H](Cc4ccc(O)cc41)[C@@H]32
[2]
  inhibition: Active
[3]
  inhibition: Active

## COc1cc2c(cc1O)[C@]1(C#N)CCC3(OCCO3)C3=CO[C@H](C2)[C@@H]31
[2]
  inhibition: Active
[3]
  inhibition: Active

## N#C[C@]12CCC3(OCCO3)C3=CO[C@H](Cc4cc(O)ccc41)[C@@H]32
[1]
  inhibition: Active
[3]
  inhibition: Active

## N#C[C@]12CCC3(OCCO3)C3=CO[C@H](Cc4cc(-c5ccccc5)ccc41)[C@@H]32
[1]
  inhibition: inactive
